Experimental data as given in PubChem BioAssay AID1800 (The Scripps Research Institute Molecular Screening Center, 2009).
Among all 290,000 compounds or so, about 1,600 (0.55%) were called active.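 Rule for the calls: active = inhibition above the mean of all tested compounds plus 3 SD, set per campaign (cut at about 35% in these data); inactive = the rest.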 Shown is part of a subset that was picked to be rich in actives.

These compounds were tested on Hepatitis C virus NS3 helicase (assay: HCV NS3 DNA unwinding blockers – biochemical, Cy5 molecular beacon fluorescence, primary screen (AID 1800)). Details: at 10.9 µM, stronger effect = higher value.
Method in brief: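 Material: hepatitis C virus NS3 helicase domain fragment enzyme; measured by: Cy5 fluorescence, 0 and 60 min reads; control set: DMSO and thioflavine S; incubation: 60 min unwinding reaction at 25 °C after ATP addition; read-out basis: % inhibition from 60/0 min fluorescence ratio, DMSO 0%, thioflavine S 100%; repeats: singlicate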
With `O=C(Nc1ccccc1C(=O)N1CCCCC1)c1ccco1` the inhibition was 5.37% (inactive).
In the case of `CS(=O)(=O)N1CCc2cc(C(=O)Nc3ccccc3Br)ccc21`, the inhibition is reported as 5.96% (inactive).
With `O=C(COc1ccc2c(c1)CCC2)N1CCN(c2ccc(F)cc2)CC1` the inhibition was -11.2% (inactive).
`CC(OC(=O)c1ccccc1N1C(=O)C2C3CCC(C3)C2C1=O)C(=O)c1ccccc1` (stereo not given) was tested, and the inhibition was 1.1% (inactive).
For `O=C(Nc1ccccc1)c1ccco1`, the inhibition was 10.7% (inactive).
For `O=C(N/N=C/c1ccco1)c1ccc(C(=O)N/N=C/c2ccco2)o1`, the inhibition was -3.79% (inactive).
For `CCC(NC(=O)C1CCCC1)c1ccc(C)cc1` (stereo not given), the inhibition was 1.79% (inactive).
In the case of `Oc1oc(-c2ccccc2Br)nc1/C=N/c1ccccn1`, the inhibition is reported as -6.78% (inactive).
In the case of `C=CCn1c(=NC(=O)c2cccs2)sc2cc(NC(C)=O)ccc21`, the inhibition is reported as -8.84% (inactive).
In the case of `CNc1nnc(-c2ccco2)s1`, the inhibition is reported as -1.81% (inactive).
`CCOC(=O)c1nnn(-c2nc(OC)nc(N(C)C)n2)c1-c1ccccc1` was tested, and the inhibition was 39.7% (active).
For `Cc1cc(C)c(OCC(=O)N/N=C/c2ccco2)c(C)c1`, the inhibition was -4.49% (inactive).
In the case of `O=C1C=CC(=O)N1c1ccc(N2CCCCC2)cc1`, the inhibition is reported as 45.2% (active).
`CCCOc1ccc(C2C(C(=O)c3ccc(C)o3)=C(O)C(=O)N2CCCn2ccnc2)cc1` (stereo not given) was tested, and the inhibition was -15.3% (inactive).
For `COc1ccc(/C=C(\NC(=O)c2ccc(OCC(C)C)cc2)C(=O)OCc2ccco2)cc1`, the inhibition was 43.7% (active).
`CCOc1ccc(C2C(C#N)=C(N)N(N(C)C)C3=C2C(=O)CCC3)cc1` (stereo not given) was tested, and the inhibition was 6.79% (inactive).
In the case of `O=C(Oc1ccc([N+](=O)[O-])cc1)c1ccc(Cl)c(S(=O)(=O)N2CCCCC2)c1`, the inhibition is reported as 7.15% (inactive).
For `CCCCn1c(O)c(N=NC(=O)Cn2c(C(F)(F)F)nc3ccccc32)c2ccccc21`, the inhibition was 0.68% (inactive).
`Cc1ccc(OCC(=O)Nc2ccccc2Sc2ccc(Cl)cc2)c([N+](=O)[O-])n1` was tested, and the inhibition was -5.04% (inactive).
In the case of `O=C(N/N=C/c1ccco1)c1ccc(NC(=O)C2CC2)cc1`, the inhibition is reported as 2.86% (inactive).
With `O=c1nc2s/c(=C\c3ccco3)c(=O)n2nc1Cc1ccccc1` the inhibition was 45.8% (active).
For `Cc1cc2c(cc1C)N(C(=O)CN1C(=O)c3ccccc3C1=O)C(C)(C)c1ssc(=S)c1-2`, the inhibition was -5.01% (inactive).
`O=C(CCl)NNc1nc(-c2ccccc2)c2cc(Cl)ccc2n1` was tested, and the inhibition was 3.47% (inactive).
With `COCn1c(C(O)c2ccccc2)cc2ccccc21` (stereo not given) the inhibition was -4.17% (inactive).
`COc1ccc(C2/C(=C(/O)c3ccccc3)C(=O)C(=O)N2C)c(OC)c1` (stereo not given) was tested, and the inhibition was 3.37% (inactive).
`CCOC(=O)c1nnn(-c2nonc2OC)c1-c1ccccc1` was tested, and the inhibition was 5.43% (inactive).
For `CC(C)C(=O)Nc1oc(-c2ccccc2)cc1C#N`, the inhibition was 2.07% (inactive).
For `CCOc1ccc(N(C(=O)c2snc(C(N)=O)c2N)C(C(=O)NCC2CCCO2)c2c[nH]c3ccccc23)cc1` (stereo not given), the inhibition was -29.3% (inactive).
For `COc1ccc(CC(=O)N/N=C(\C)c2ccccn2)cc1`, the inhibition was 8.79% (inactive).
With `Cc1cc(O)c(C(=O)/C=C/c2c(F)c(F)c(F)c(F)c2F)c(=O)o1` the inhibition was 53.7% (active).
For `Cc1ccc(SC(CC(=O)c2ccc(C(C)(C)C)cc2)C(=O)O)cc1` (stereo not given), the inhibition was 44.4% (active).
In the case of `CCc1cc2c(=O)n(-c3ccccc3)c(SCC(=O)O)nc2s1`, the inhibition is reported as 5.68% (inactive).
`CCOC(=O)/C=c1\s/c(=C\c2ccc(C#N)cc2)c(=O)n1CC(=O)Nc1cccc(C)c1C` was tested, and the inhibition was 12.5% (inactive).
`COc1ccccc1C1/C(=C(/O)c2ccc(OC(C)C)cc2)C(=O)C(=O)N1c1cc(C)on1` (stereo not given) was tested, and the inhibition was 43.1% (active).
In the case of `COc1ccc(C(=O)C2CCCN(C(=O)c3ccc(OC)o3)C2)c(C)c1` (stereo not given), the inhibition is reported as -2.85% (inactive).
`CCOC(=O)c1c(-c2ccccc2)oc2cc(Br)c(O)c(C=O)c12` was tested, and the inhibition was 63.8% (active).
With `Cc1ccc(C(c2nnnn2CS(=O)(=O)c2ccc(C)cc2)N2CCC(C)CC2)cc1` (stereo not given) the inhibition was -6.3% (inactive).
With `CSc1c(SCc2ccccc2)cnn(Cc2ccccc2)c1=O` the inhibition was 48.3% (active).
For `COc1ccc(-c2cc(C(=O)N3CCN(Cc4ccc5c(c4)OCO5)CC3)on2)cc1OC`, the inhibition was -19.4% (inactive).
With `COc1ccccc1CCCNC(=O)C1CCC(=O)N(CCN2CCOCC2)C1` (stereo not given) the inhibition was 7.14% (inactive).
For `Cc1ccc(-c2ccnc3[nH]n(-c4ccccc4)c(=O)c23)cc1`, the inhibition was 15.7% (inactive).
In the case of `CC1=NN(c2ccc(Cl)c(C(=O)O)c2)C(=O)/C1=C/c1ccc(-c2ccccc2[N+](=O)[O-])o1`, the inhibition is reported as 43.5% (active).
In the case of `CC1(C)CC(=O)c2c(n(S(=O)(=O)c3ccccc3)c3ccc(NS(=O)(=O)c4ccccc4)cc23)C1`, the inhibition is reported as -3.21% (inactive).
`COc1cc(NC(=O)CCS(=O)(=O)c2ccc3c(c2)oc(=O)n3C)cc(OC)c1` was tested, and the inhibition was 3.01% (inactive).
`Cc1ccc(S(=O)(=O)NCCSc2ccccc2)cc1[N+](=O)[O-]` was tested, and the inhibition was -4.6% (inactive).
In the case of `Cc1cc(N2C(=O)C(O)=C(C(=O)c3ccc(C)o3)C2c2ccc(OCc3ccccc3)cc2)no1` (stereo not given), the inhibition is reported as 87.7% (active).
With `COc1ccc(C(=O)Nc2ccccc2C(=O)NCc2ccco2)cc1` the inhibition was -9.8% (inactive).
For `CN(Cc1ccc(F)cc1)C(=O)COc1ccc2ccccc2c1`, the inhibition was -17.8% (inactive).
With `O=C1/C(=C/c2cccs2)CCc2ccccc21` the inhibition was -2.06% (inactive).
For `CC(=O)N(C)c1ccc(NC(=O)C(F)(F)F)cc1`, the inhibition was -2.62% (inactive).
`O=C(CNc1cccc(S(=O)(=O)N2CCCCC2)c1)Nc1ccccc1F` was tested, and the inhibition was -2.03% (inactive).
For `CSc1nc2ccccc2c(=O)n1Cc1ccc(F)cc1`, the inhibition was -9.76% (inactive).
`Cc1cccc(N2CCN(C(C)C(=O)N3CCc4ccccc43)CC2)c1C` (stereo not given) was tested, and the inhibition was -14.8% (inactive).
With `Cc1ccc(Nc2c3c(nc4ccccc24)CCC3)cc1` the inhibition was -35.6% (inactive).
For `CCOc1ccc(C(C(=O)NCCOC)N(CCOC)C(=O)CCC(=O)Nc2ccccn2)cc1` (stereo not given), the inhibition was 38.9% (active).
With `COc1ccc(Cn2c(-c3ccc(Cl)cc3)c[n+]3ccccc23)cc1` the inhibition was -35.9% (inactive).
`Cc1ccc(C)c(-n2c(SCC(=O)O)nc3sc4c(c3c2=O)CCCC4)c1` was tested, and the inhibition was 37.1% (active).
`CN(C)[C@@H]1C(=O)C(C(N)=O)=C(O)[C@@]2(O)C(=O)C3=C(O)c4c(O)ccc(Cl)c4[C@@H](O)[C@H]3C[C@@H]12` was tested, and the inhibition was 39.9% (active).
For `COc1ccc(/C=C/C(=O)c2ccc(OC)cc2O)cc1`, the inhibition was -6.12% (inactive).
In the case of `CCOCCCN(C)C1CCN(C(=O)c2oc3ccccc3c2NC(=O)COc2cccc(C)c2)CC1`, the inhibition is reported as -20.2% (inactive).
For `COC(=O)C1=C(C)N(C(C)c2ccccc2)C(=O)/C1=C\c1ccco1` (stereo not given), the inhibition was 20.9% (inactive).
For `COc1ccc(-c2nn(-c3ccccc3)cc2/C=C2/SC(=S)N(CCCC(=O)O)C2=O)c(C)c1`, the inhibition was -32.5% (inactive).
For `O=C(CSc1nnc(Nc2ccccc2)s1)Nc1cccnc1Cl`, the inhibition was 4.07% (inactive).
`CN1C/C(=C/c2cccs2)C(=O)/C(=C\c2cccs2)C1` was tested, and the inhibition was 9.92% (inactive).
In the case of `CN(c1ccccc1)S(=O)(=O)c1ccc(C(=O)NCCc2ccccc2)cc1`, the inhibition is reported as -7.81% (inactive).
In the case of `CCOC(=O)C1Sc2[nH]c(=O)sc2C(c2ccc(Cl)cc2)C1C(=O)OCC` (stereo not given), the inhibition is reported as 17.4% (inactive).
For `CC(=O)Oc1cccc(N2C(=O)CC(Nc3ccc(N4CCOCC4)cc3)C2=O)c1` (stereo not given), the inhibition was 48.2% (active).
For `CCC1(C(=O)c2ccccc2)C(c2cccc([N+](=O)[O-])c2)C1(C(=O)OC)C(=O)OC` (stereo not given), the inhibition was -10.6% (inactive).
For `COc1cccc(NC(=O)c2ccccc2N(Cc2ccccc2)S(C)(=O)=O)c1`, the inhibition was 0.24% (inactive).
With `Cc1ccc(-c2ccc(/C=N/NC(=O)CN3CCOCC3)o2)cc1[N+](=O)[O-]` the inhibition was 6.31% (inactive).
For `Cc1cccc(N=C2NC(=O)/C(=C/c3cn(C)c4ccccc34)S2)c1`, the inhibition was -2.21% (inactive).
For `Cc1ccc(N=C2NC(=O)/C(=C/C=C/c3ccco3)S2)cc1C`, the inhibition was 60.8% (active).
For `CCOC(=O)c1c(N)nn(C(=O)c2ccccc2)c1-c1ccccc1`, the inhibition was -7.63% (inactive).
In the case of `Cc1ccc2nc(N3C(=O)C(O)=C(C(=O)c4ccco4)C3c3cccc(O)c3)sc2c1` (stereo not given), the inhibition is reported as 25.4% (inactive).
For `CCOc1ccccc1/C=c1\sc2nc(-c3ccco3)nn2c1=O`, the inhibition was 27.9% (inactive).
`Cc1cccc(CCNS(=O)(=O)c2ccc(S(=O)(=O)NC3CCCC3)cc2)c1` was tested, and the inhibition was -9.33% (inactive).
In the case of `O=C(O)C(c1ccccc1)N1C(=O)/C(=C\c2ccc(-c3cccc(Cl)c3)o2)SC1=S` (stereo not given), the inhibition is reported as 8.54% (inactive).
For `Cc1ccccc1Nc1nnc(SCC(=O)c2cc3ccccc3o2)s1`, the inhibition was 47.4% (active).
In the case of `CCc1ccc(NC(=O)CS(=O)CC(=O)N2CCN(c3ccccc3F)CC2)cc1` (stereo not given), the inhibition is reported as 8.61% (inactive).
With `Cc1ccc(C(=O)/C=C/Nc2ccc(S(=O)(=O)Nc3onc(C)c3C)cc2)cc1` the inhibition was 23.3% (inactive).
For `Nc1c(Cl)cc(-c2csc(N3CCCC3c3nc4cc(Cl)c(Cl)cc4n3CCOCCO)n2)cc1Cl` (stereo not given), the inhibition was -4.48% (inactive).
In the case of `COc1ccc(CNS(=O)(=O)c2ccc(NC(=O)N3CCCCC3)cc2)cc1`, the inhibition is reported as -6.52% (inactive).
For `CC(C)(COC(=O)Nc1ccccc1)COC(=O)Nc1ccccc1`, the inhibition was -7.99% (inactive).
In the case of `CC(Oc1ccccc1)C(=O)Nc1oc(-c2ccco2)c(-c2ccco2)c1C#N` (stereo not given), the inhibition is reported as 52.5% (active).
For `CC(C)CNC(=O)C(=O)Nc1ccc(N(C)C)cc1`, the inhibition was -3.21% (inactive).
In the case of `Cc1ccccc1NC(=O)CN1C(=O)N/C(=C\c2cccn2-c2cccc(C(=O)O)c2)C1=O`, the inhibition is reported as 21.8% (inactive).
In the case of `COc1cc2c(cc1OC)C(c1ccccc1Br)NC(=O)C2` (stereo not given), the inhibition is reported as 1.43% (inactive).
In the case of `COc1cc(/C=C2/C(=O)NN(c3ccc(F)cc3)C2=O)cc([N+](=O)[O-])c1O`, the inhibition is reported as 15.7% (inactive).
`Cc1[nH]n(-c2cccc(Cl)c2)c(=O)c1-c1ccc(Cl)cc1` was tested, and the inhibition was 1.96% (inactive).
`Cc1ccccc1/C=C\c1nc(O)c([N+](=O)[O-])c(=O)[nH]1` was tested, and the inhibition was 9.37% (inactive).
